{
  "source": "ChEMBL document CHEMBL1240366",
  "about": "“Blockade of X4-tropic HIV-1 cellular entry by GSK812397, a potent noncompetitive CXCR4 receptor antagonist” (Antimicrob Agents Chemother, 2010)",
  "key": {"[1]": {"system": "Human immunodeficiency virus 1", "test": "Antiviral activity against HIV1 isolate 05-121797 assessed as inhibition of viral replication after 7 days by scintillation counting", "assay_type": "functional, organism-based", "details": "Human immunodeficiency virus 1, isolate 05-121797, 168 h"}, "[2]": {"system": "Human immunodeficiency virus 1", "test": "Antiviral activity against HIV1 Bal infected in human HOS cells after 72 hrs by luminescence assay", "assay_type": "functional, organism-based", "details": "Human immunodeficiency virus 1, Bal", "summary_of_the_method": "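R5-tropic virus infection of HOS cells (hCXCR4/hCCR5/hCD4, LTR-luciferase reporter). Cells were plated in DMEM with 2% FCS overnight, pre-incubated with compound for 1 h, then given virus pre-mixed with compound. Incubation was 72 h at 37°C. Read-out was luciferase luminescence. IC50 from a four-parameter logistic fit.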"}, "[3]": {"system": "Human immunodeficiency virus 1", "test": "Antiviral activity against HIV1 isolate 05-121798 assessed as inhibition of viral replication after 7 days by scintillation counting", "assay_type": "functional, organism-based", "details": "Human immunodeficiency virus 1, isolate 05-121798, 168 h"}, "[4]": {"target": "C-X-C chemokine receptor type 4 (Homo sapiens) (UniProt P61073)", "sequence (P61073 whole entry)": "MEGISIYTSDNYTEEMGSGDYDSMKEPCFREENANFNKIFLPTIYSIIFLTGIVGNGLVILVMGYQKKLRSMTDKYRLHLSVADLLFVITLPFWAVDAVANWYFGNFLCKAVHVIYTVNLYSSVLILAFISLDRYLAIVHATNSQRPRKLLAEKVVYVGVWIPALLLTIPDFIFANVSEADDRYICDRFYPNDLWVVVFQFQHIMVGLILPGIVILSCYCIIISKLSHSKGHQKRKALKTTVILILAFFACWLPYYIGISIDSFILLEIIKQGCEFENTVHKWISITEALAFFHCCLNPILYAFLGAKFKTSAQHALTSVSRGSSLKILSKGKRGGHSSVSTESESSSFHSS", "test": "Antagonist activity at human CXCR4 expressed in HEK293 cells assessed as inhibition of SDF1-induced increase in intracellular calcium level treated 15 mins before agonist challenge measured after 1 hr by FLIPR assay", "assay_type": "functional, cell-based"}, "[5]": {"test": "Clearance in mouse at 1 mg/kg, iv administered as single dose after 24 hrs by liquid chromatography-mass spectroscopy", "assay_type": "ADME, organism-based", "design": "dose 1 mg/kg, route intravenous", "details": "in vivo", "summary_of_the_method": "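Single intravenous dose of 1 mg/kg. Plasma was sampled at serial times over 24 h and measured by LC-MS/MS. Clearance was derived by pharmacokinetic analysis.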"}, "Cytochrome P450 2C9": {"target": "Cytochrome P450 2C9 (Homo sapiens, UniProt P11712)", "sequence (P11712 whole entry)": "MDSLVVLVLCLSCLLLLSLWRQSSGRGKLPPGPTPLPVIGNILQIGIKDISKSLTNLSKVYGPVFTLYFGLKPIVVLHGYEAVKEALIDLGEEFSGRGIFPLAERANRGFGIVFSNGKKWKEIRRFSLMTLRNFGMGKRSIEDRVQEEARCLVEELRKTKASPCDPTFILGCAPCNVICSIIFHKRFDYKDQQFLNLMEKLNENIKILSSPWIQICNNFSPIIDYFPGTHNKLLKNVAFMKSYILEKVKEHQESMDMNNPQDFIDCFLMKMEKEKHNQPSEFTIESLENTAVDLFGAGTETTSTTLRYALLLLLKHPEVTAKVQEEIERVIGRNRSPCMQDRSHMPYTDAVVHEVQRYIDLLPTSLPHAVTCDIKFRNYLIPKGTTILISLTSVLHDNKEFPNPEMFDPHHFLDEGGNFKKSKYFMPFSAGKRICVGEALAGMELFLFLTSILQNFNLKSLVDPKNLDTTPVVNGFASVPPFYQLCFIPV", "test": "Inhibition of CYP2C9 up to 30 uM", "assay_type": "ADME"}, "HEK293": {"system": "HEK293", "test": "Cytotoxicity against HEK293 cells after 24 hrs by MTS assay", "assay_type": "cell-based", "details": "Homo sapiens, HEK293, 24 h", "summary_of_the_method": "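Viability in the cell-cell fusion format (BacMam-transduced HEK-293 cells mixed with HOS cells). Compound was added to the cell mix, and viability was read after 24 h with MTS dye.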"}, "[6]": {"system": "Human immunodeficiency virus 1", "test": "Antiviral activity against HIV1 isolate 05-121778 assessed as inhibition of viral replication after 7 days by scintillation counting", "assay_type": "functional, organism-based", "details": "Human immunodeficiency virus 1, isolate 05-121778, 168 h"}, "[7]": {"system": "Human immunodeficiency virus 1", "test": "Antiviral activity against HIV1 isolate 05-121771 assessed as inhibition of viral replication after 7 days by scintillation counting", "assay_type": "functional, organism-based", "details": "Human immunodeficiency virus 1, isolate 05-121771, 168 h"}, "[8]": {"system": "Human immunodeficiency virus 1", "test": "Antiviral activity against HIV1 isolate 05-121792 assessed as inhibition of viral replication after 7 days by scintillation counting", "assay_type": "functional, organism-based", "details": "Human immunodeficiency virus 1, isolate 05-121792, 168 h"}, "[9]": {"test": "Half life in mouse at 3 mg/kg, po administered as single dose by liquid chromatography-mass spectroscopy", "assay_type": "ADME, organism-based", "design": "dose 3 mg/kg, route oral", "details": "in vivo"}, "[10]": {"target": "Voltage-gated inwardly rectifying potassium channel KCNH2 (Homo sapiens, UniProt Q12809)", "sequence (Q12809 whole entry)": "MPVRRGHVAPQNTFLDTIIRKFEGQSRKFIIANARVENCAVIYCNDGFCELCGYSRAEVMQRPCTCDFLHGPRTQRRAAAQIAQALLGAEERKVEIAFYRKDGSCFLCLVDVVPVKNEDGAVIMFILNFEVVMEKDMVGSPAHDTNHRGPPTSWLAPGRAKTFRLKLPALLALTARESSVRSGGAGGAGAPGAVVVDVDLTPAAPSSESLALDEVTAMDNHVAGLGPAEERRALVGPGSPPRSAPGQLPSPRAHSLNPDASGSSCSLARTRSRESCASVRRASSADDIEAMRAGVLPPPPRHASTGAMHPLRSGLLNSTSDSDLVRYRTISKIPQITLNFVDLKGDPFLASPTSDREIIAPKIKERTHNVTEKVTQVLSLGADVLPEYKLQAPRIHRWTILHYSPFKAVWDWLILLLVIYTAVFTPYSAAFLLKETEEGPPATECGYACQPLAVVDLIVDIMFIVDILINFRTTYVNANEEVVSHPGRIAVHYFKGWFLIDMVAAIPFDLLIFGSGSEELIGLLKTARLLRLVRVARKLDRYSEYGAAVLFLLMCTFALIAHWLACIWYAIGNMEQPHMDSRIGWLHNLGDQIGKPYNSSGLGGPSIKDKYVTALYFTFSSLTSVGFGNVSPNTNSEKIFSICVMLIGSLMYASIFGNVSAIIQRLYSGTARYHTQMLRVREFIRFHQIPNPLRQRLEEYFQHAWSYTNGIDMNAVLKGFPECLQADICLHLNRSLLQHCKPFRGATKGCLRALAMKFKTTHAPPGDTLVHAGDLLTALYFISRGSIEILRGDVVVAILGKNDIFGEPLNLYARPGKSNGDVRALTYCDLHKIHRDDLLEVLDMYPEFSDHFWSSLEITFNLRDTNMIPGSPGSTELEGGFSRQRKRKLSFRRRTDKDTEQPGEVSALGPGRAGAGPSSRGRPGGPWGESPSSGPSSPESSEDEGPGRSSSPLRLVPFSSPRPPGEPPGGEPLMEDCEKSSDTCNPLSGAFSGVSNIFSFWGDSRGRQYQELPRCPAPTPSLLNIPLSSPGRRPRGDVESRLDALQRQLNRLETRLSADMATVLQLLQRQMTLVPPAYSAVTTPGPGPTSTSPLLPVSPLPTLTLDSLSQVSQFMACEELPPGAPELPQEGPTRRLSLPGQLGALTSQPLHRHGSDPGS", "test": "Inhibition of human ERG up to 10 uM"}, "Cytochrome P450 3A4": {"target": "Cytochrome P450 3A4 (Homo sapiens, UniProt P08684)", "sequence (P08684 whole entry)": "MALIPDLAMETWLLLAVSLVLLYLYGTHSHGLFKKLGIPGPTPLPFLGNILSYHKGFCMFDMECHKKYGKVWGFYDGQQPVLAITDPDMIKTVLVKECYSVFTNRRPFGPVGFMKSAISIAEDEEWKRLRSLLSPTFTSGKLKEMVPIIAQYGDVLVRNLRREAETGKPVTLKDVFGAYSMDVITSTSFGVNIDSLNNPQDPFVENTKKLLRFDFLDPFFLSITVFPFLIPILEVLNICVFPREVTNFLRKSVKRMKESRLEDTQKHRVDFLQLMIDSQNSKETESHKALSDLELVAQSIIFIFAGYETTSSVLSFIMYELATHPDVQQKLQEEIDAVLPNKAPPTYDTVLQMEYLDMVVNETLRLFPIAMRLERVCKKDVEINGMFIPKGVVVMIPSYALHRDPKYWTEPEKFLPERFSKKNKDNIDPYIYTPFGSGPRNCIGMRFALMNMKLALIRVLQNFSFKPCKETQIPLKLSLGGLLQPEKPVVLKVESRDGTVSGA", "test": "Inhibition of CYP3A4 up to 30 uM", "assay_type": "ADME"}, "[11]": {"target": "C-X-C chemokine receptor type 4 (Homo sapiens) (UniProt P61073)", "test": "Noncompetitive inhibition of CXCR4-mediated chemotaxis in SDF1-stimulated human U937 cells treated 15 mins before SDF1 challenge measured after 2 hrs by luminescence assay", "assay_type": "cell-based", "details": "U-937", "summary_of_the_method": "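U937 cells (endogenous CXCR4) in RPMI with 2% FCS and 10 mM HEPES, 5 × 10^6 cells/ml, preincubated 15 min with compound, then placed above a 5.0 μm filter. The lower chamber held the same compound concentration plus SDF-1. Migration ran 2 h. Migrated cells were quantified by ATP luminescence. Viability was checked under identical conditions. For mode of action, SDF-1 concentration-response curves were run at increasing compound concentrations.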"}},
  "note": "Activity calls are given as the source filed them. No cut-off for these calls is given here.",
  "data": [
    {"molecule": "CN1CCN(c2cccc3nc(CN(C)[C@H]4CCCc5cccnc54)c(CO)n23)CC1", "values": [
      {"measurement": "IC50", "setting": "[1]", "value": 1, "unit": "nM"},
      {"measurement": "IC50", "setting": "[2]", "value": "> 2500", "unit": "nM"},
      {"measurement": "IC50", "setting": "[3]", "value": 1, "unit": "nM"},
      {"measurement": "Activity", "setting": "[4]", "value": "Dose-dependent effect"},
      {"measurement": "clearance", "setting": "[5]", "value": 15.9, "unit": "mL/min/kg"},
      {"measurement": "inhibition (INH)", "setting": "Cytochrome P450 2C9", "value": "Not Active"},
      {"measurement": "IC50", "setting": "HEK293", "value": "> 1000", "unit": "nM"},
      {"measurement": "IC50", "setting": "[6]", "value": 1, "unit": "nM"},
      {"measurement": "IC50", "setting": "[7]", "value": 1, "unit": "nM"},
      {"measurement": "IC50", "setting": "[8]", "value": 1, "unit": "nM"},
      {"measurement": "half-life", "setting": "[9]", "value": 4.1, "unit": "h"},
      {"measurement": "inhibition (INH)", "setting": "[10]", "value": "Not Active"},
      {"measurement": "inhibition (INH)", "setting": "Cytochrome P450 3A4", "value": "Not Active"},
      {"measurement": "inhibition", "setting": "[11]", "value": "Active"}
    ]}
  ]
}
